Screening data: PubChem, several laboratories
Sampled rows, rich in hits. Any-hit rate of the full collection: about 12%.
ROMK primary = modulates human ROMK potassium channel activity. 130,000 compounds, 2% hits. P48048. AID 1918. B-score at 10 µM. Tet-inducible ROMK, thallium flux fluorescence; actives lie on both sides;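 active = signal ratio slope over the read window, or its plate-corrected B-score, at least 3 SD from the plate mean, either direction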;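 note: B-score of the F/F0 ratio slope over 7 to 12 s after thallium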
Diaph act CS = activates diaphorase or chemically reduces, flagging diaphorase assay artifacts; Diaphorase/resazurin coupled assay, resorufin fluorescence, 16 min; stronger effect = higher value; 1 = vehicle wells, 0 = NADH-free wells; activation factor at 20 µM; 190,000 compounds, 0.005% hits; AID 1229;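 active = diaphorase activity raised at least twofold by the compound at 20 µM; inactive = activation factor below 2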
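Material: purified diaphorase enzyme from Clostridium kluyveri; Also added: 0.114 mM NADH and 0.1 mM resazurin, final amounts; Doses: single compound dose of 20 µM, 1% DMSO final; Times: 16 min enzyme reaction, ambient temperature; Detection: resorufin fluorescence, excitation 544 nm, emission 590 nm; Measure: increased resorufin signal from activators or reducing compounds.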
Diaph inh CS = diaphorase inhibition or chemical oxidation counter-screen | inhibition, % at 20 µM | 190,000 compounds, 0.69% hits | diaphorase resazurin-to-resorufin fluorescence, NADH, 16 min; bacterial (C. kluyveri) enzyme, not human;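 active = primary screen inhibition at 20 µM above a set limit, cut at about 50% in these data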;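 note: plate controls were DMSO with full reaction for no effect and wells lacking NADH for full effect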
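Assay system: diaphorase enzyme from Clostridium kluyveri; Input: enzyme working solution with 0.14 U/mL diaphorase; Timing: 16 min at room temperature; Technique: resorufin fluorescence, excitation 544 nm, emission 590 nm; Benchmarks: positive control minus NADH, DMSO neutral control.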
Lmaj promast = reduces viability of Leishmania major promastigotes | resazurin fluorescence viability | inhibition, % at 10 µM | 200,000 compounds, 9% hits | AID 1063; in the data active = inhibition above about 50%;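 note: promastigotes grown with compound for 44 hours at 28 °C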
WT yeast gro inh = growth inhibition of WT yeast, mitochondrial fusion screen | inhibition, % at 10 µM | 190,000 compounds, 2.1% hits | mitochondrial fusion phenotypic screen, WT strain; in the data active = inhibition above about 58%; tested in S. cerevisiae
KCC2 mod = modulates chloride dependent transport by human KCC2. Q9H2X9. KCC2 cells, thallium flux FluoZin-2 fluorescence. B-score of Tl+ flux slope (higher = more flux/activation; lower = inhibition) at 10 µM. 190,000 compounds, 2.2% hits. AID 1456;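 active = thallium flux slope and its plate-corrected score both differing from the plate sample mean at a set confidence after two filtering rounds, in either direction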;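 note: slope of fluorescence scaled to starting intensity during 10 to 20 s after thallium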
Target sequence (Q9H2X9 whole entry, looked up): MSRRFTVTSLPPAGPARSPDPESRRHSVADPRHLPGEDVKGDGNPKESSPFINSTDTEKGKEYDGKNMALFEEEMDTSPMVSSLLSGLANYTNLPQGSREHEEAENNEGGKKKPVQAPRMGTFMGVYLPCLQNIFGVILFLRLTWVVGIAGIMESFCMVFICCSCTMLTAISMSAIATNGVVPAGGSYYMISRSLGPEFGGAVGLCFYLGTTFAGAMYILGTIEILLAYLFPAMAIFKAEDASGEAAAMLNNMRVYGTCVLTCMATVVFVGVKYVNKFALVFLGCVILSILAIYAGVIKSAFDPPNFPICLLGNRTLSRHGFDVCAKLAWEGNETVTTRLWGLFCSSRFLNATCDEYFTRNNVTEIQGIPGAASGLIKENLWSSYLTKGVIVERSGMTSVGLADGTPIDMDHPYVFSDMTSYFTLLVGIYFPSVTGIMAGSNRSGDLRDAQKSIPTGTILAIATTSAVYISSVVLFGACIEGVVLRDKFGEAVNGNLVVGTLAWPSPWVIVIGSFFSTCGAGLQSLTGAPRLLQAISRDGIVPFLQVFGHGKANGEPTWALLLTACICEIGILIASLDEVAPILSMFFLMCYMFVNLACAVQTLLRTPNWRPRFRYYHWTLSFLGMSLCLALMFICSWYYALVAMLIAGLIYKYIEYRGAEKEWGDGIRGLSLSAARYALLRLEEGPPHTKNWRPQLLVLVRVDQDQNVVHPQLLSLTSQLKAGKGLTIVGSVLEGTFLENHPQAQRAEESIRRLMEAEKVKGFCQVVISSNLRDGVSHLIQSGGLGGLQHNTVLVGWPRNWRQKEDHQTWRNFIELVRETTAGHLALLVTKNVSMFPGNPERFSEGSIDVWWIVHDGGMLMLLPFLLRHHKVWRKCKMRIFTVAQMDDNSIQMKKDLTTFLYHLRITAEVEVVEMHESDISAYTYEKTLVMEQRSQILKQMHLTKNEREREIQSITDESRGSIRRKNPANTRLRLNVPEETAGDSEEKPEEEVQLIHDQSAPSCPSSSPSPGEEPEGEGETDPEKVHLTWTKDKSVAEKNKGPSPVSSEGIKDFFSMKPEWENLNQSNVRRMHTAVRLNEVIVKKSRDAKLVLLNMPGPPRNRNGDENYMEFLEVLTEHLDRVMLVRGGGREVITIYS
ROMK retest = retested hit modulating human ROMK potassium channel; 3,000 compounds, 54% hits; shares compounds with ROMK primary; ROMK thallium flux, fluorescence ratio; stronger effect = lower value; normalized thallium flux (F/F0 slope) at 10 µM;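 active = Flux at 10 µM at least 3 SD below or above vehicle control mean in one or both replicates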
* hit, by the source's call.

For COc1ccccc1C(=O)Oc1ccc2c(c1)O/C(=C\c1ccncc1)C2=O the results were Diaph act CS 0.9, Diaph inh CS 13, Lmaj promast 12, WT yeast gro inh -11, KCC2 mod -0.27 and ROMK retest 0.061*.
`CC(C)Cc1cc(C(=O)Nc2cc(C(F)(F)F)ccc2Cl)no1` gave ROMK primary 0.21, Diaph act CS 0.9, Diaph inh CS 8, Lmaj promast -8 and WT yeast gro inh 38.
Screening Cc1cc(Cl)ccc1NC(=S)N1CCN(C(=O)C2CCCO2)CC1 (stereo not given) returned ROMK primary 0.0015, Diaph act CS 0.9, Diaph inh CS 10, Lmaj promast -3, WT yeast gro inh -4 and KCC2 mod 0.58.
For COCCN=c1scc(-c2ccco2)n1/N=C/c1ccc(O)c(O)c1O the results were ROMK primary 3.2*, Diaph act CS 0.2, Diaph inh CS 80*, Lmaj promast 4, WT yeast gro inh -5, KCC2 mod -0.078 and ROMK retest 0.079.
Screening Cn1cc(Br)c(-c2cccc(NC(=O)CCCC(=O)O)c2)n1 returned KCC2 mod 0.017.
CN(C)S(=O)(=O)c1ccc(C(=O)OCCn2cnc3c2c(=O)n(C)c(=O)n3C)cc1 was read as ROMK primary 0.51, Diaph act CS 0.9, Diaph inh CS 5, Lmaj promast 5, WT yeast gro inh -4 and KCC2 mod 0.75.
Screening CC(C)(C)C(=O)Cn1ncc(Cl)c(Cl)c1=O returned ROMK primary 0.72, Diaph act CS 0.9, Diaph inh CS 6, Lmaj promast 34, WT yeast gro inh 2 and KCC2 mod 0.02.
`Cc1ccc(N2/C(=N/c3nc(C)cc(C)n3)NC(=O)CC2C(=O)O)cc1` (stereo not given) gave ROMK primary 0.0097, Diaph act CS 0.8, Diaph inh CS 20, Lmaj promast 1, WT yeast gro inh 0 and KCC2 mod 0.36.
For C/C=C(\C)C(=O)Nc1cccc(C2=NOC3(C2)C[C@H](C(N)=O)N(C(=O)C(c2ccccc2)c2ccccc2)C3)c1 (stereo not given in full) the results were KCC2 mod -0.66.
Cc1cccc(C)c1NC(=O)c1ccc(-c2ccc(Cl)cc2Cl)o1 was read as ROMK primary -2.9*, Diaph act CS 0.8, Diaph inh CS 20, Lmaj promast 91*, WT yeast gro inh 46, KCC2 mod 0.12 and ROMK retest 0.052*.
`COc1ccc(OCC(=O)N/N=C(\C)c2cccs2)cc1` gave KCC2 mod 0.66.
O=c1c(F)cn(C2CCCO2)c(=O)n1Cc1ccc(Cl)cc1 (stereo not given) was read as ROMK primary 0.041, Diaph act CS 0.9, Diaph inh CS 12, Lmaj promast 0, WT yeast gro inh 5 and KCC2 mod 0.31.
`CC(C)c1cc(-c2cc(C(=O)NCc3ccccc3)on2)nc(NCC2CC2)n1` gave KCC2 mod -0.4.
Cc1cc(C)c2cc(C#N)c(N3CCCN(S(=O)(=O)c4ccccc4)CC3)nc2c1 was read as Lmaj promast -2 and KCC2 mod -0.49.
`CNC(=S)N1N=C(c2ccc(OC)cc2)CC1c1ccc(N(C)C)cc1` (stereo not given) gave Diaph act CS 0.8, Diaph inh CS 19, Lmaj promast 5, WT yeast gro inh 0 and KCC2 mod 0.12.
Screening O=C(Nc1ncc(Cc2ccccc2Cl)s1)C1CCCO1 (stereo not given) returned Diaph act CS 0.8, Diaph inh CS 17, Lmaj promast 5, WT yeast gro inh -2 and KCC2 mod 0.94.
For CN(C)C(=S)c1ccccc1 the results were KCC2 mod 0.47 and ROMK retest 0.074.
For C=CCn1c(COc2ccc(Cl)cc2)nnc1SCc1ccc(C#N)cc1 the results were Diaph act CS 0.8, Diaph inh CS 17, Lmaj promast 58*, WT yeast gro inh 8, KCC2 mod -1.4 and ROMK retest inconclusive.
For Cc1cc2c3c(c1C)C1(C(=O)N3C(C)(C)CC2C)C(C#N)=C(N)OC2=C1C(=O)CC(C)(C)C2 (stereo not given) the results were Diaph act CS 1, Diaph inh CS 0, Lmaj promast 10, WT yeast gro inh 6 and KCC2 mod -0.041.
For O=C1CSC(c2ccc(Cl)cc2)N1c1cccnc1 (stereo not given) the results were KCC2 mod -0.0016.
For O=C(O)CNS(=O)(=O)c1c(Cl)cccc1Cl the results were KCC2 mod 0.42.
Cc1cc(C)nc(SCc2ccc(C(=O)N/N=C/c3ccncc3)cc2)n1 was read as ROMK primary 1.5, Diaph act CS 0.9, Diaph inh CS 8, Lmaj promast 2, WT yeast gro inh 10 and KCC2 mod 0.32.
For CCOc1ccc2c(c1)/C(=C(\C(Cl)=C(Cl)Cl)[N+](=O)[O-])N2 the results were ROMK primary -4.7*, Diaph act CS 0.5, Diaph inh CS 51*, Lmaj promast 1, WT yeast gro inh -4, KCC2 mod 0.0069 and ROMK retest 0.053*.
COc1ccc(N=Cc2c(O)ccc3ccccc23)cc1 was read as ROMK primary -2.8, Diaph act CS 0.6, Diaph inh CS 40, Lmaj promast -5, WT yeast gro inh -3 and KCC2 mod -0.00026.
Screening O=C(O)CCCCCN1C(=O)/C(=C\c2ccncc2)SC1=S returned ROMK primary -4.1*, Diaph act CS 0.8, Diaph inh CS 18, Lmaj promast 42, WT yeast gro inh -8, KCC2 mod 0.79 and ROMK retest 0.049*.
For Cc1ccc(S(=O)(=O)CC(=O)c2ccc([N+](=O)[O-])cc2)cc1 the results were KCC2 mod -0.00021 and ROMK retest 0.089.
`CN(C)CCNC(=O)CNC(=S)N(CCCN1CCOCC1)Cc1cccs1` gave ROMK primary -8.5*, Diaph act CS 1.1, Diaph inh CS -6, Lmaj promast -1, WT yeast gro inh -5, KCC2 mod 0.55 and ROMK retest 0.079.
